According to ChEMBL document CHEMBL1138910, “Racemic and chiral sulfoxides as potential prodrugs of 4-pyrone COX-2 inhibitors” (Bioorg Med Chem Lett, 2006):
In brackets after ≈: the same amount, converted by molar mass.

Assays:
Rattus norvegicus [1] = test: Inhibition of adjuvant-induced arthritis in Wistar rat at 0.01 mg/kg, po; type: functional
Method in brief: (§1)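 Adjuvant-induced arthritis in male Wistar rats run as a therapeutic protocol. Compounds were given orally once daily for 7 days, starting on day 14 after arthritis induction. Paw edema was measured 24 h after the last dose. Results are reported as ED50 from four doses (six to eight animals per group) or as % inhibition at the stated dose.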

[2] = Cmax in Wistar rat at 1 mg/kg, po; type: ADME, organism-based; set-up: dose 1 mg/kg, route oral; conditions: in vivo
Rattus norvegicus [3] = test: Tmax in Wistar rat after administration as its prodrug at 1 mg/kg, po; type: ADME, organism-based; set-up: dose 1 mg/kg, route oral; conditions: in vivo
[4] = Metabolic stability in human liver microsomes at 5 uM after 30 min […]; type: ADME, Microsome; conditions: in the assay text read “37 degC” for “30 degC”, read-out: Stability
Rattus norvegicus [5] = test: Ratio AUC for prodrug to the parent compound in Wistar rat at 1 mg/kg, po; type: ADME, organism-based; set-up: dose 1 mg/kg, route oral; conditions: in vivo
[6] = Metabolic stability in rat liver microsomes at 5 uM after 30 min […]; type: ADME, Microsome; conditions: in the assay text read “37 degC” for “30 degC”, read-out: Stability
[7] = Tmax in Wistar rat at 1 mg/kg, po; type: ADME, organism-based; set-up: dose 1 mg/kg, route oral; conditions: in vivo
[8] = Solubility in simulated gastric fluid at pH 1.8, 37 degC after 24 hrs; type: physicochemical
Rattus norvegicus [9] = test: AUC in Wistar rat after administration as its prodrug at 1 mg/kg, po; type: ADME, organism-based, Plasma; set-up: dose 1 mg/kg, route oral; conditions: in vivo
[10] = Solubility in PBS at pH 7.2, 37 degC after 24 hrs; type: physicochemical
Rattus norvegicus [11] = species: Rattus norvegicus; test: Inhibition of yeast-induced pyresis in Wistar rat; type: functional
Method in brief: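 Yeast-induced pyresis in rats, an acute therapeutic protocol with a single oral dose. Temperature was measured at 1 h intervals from 1 to 5 h after dosing. ED50 was derived from four doses with six to eight animals per group.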

Rattus norvegicus [12] = test: Cmax in Wistar rat after administration as its prodrug at 1 mg/kg, po; type: ADME, organism-based; set-up: dose 1 mg/kg, route oral; conditions: in vivo
[13] = AUC in Wistar rat at 1 mg/kg, po; type: ADME, organism-based; set-up: dose 1 mg/kg, route oral; conditions: plasma
Rattus norvegicus [14] = test: Inhibition of adjuvant-induced arthritis in Wistar rat at 0.1 mg/kg, po; type: functional; method in brief: as §1
[15] = target: T1, Prostaglandin G/H synthase 2 (Homo sapiens, UniProt P35354); test: Inhibition of COX2 in human whole blood; type: tissue-based
T1 sequence (P35354 whole entry): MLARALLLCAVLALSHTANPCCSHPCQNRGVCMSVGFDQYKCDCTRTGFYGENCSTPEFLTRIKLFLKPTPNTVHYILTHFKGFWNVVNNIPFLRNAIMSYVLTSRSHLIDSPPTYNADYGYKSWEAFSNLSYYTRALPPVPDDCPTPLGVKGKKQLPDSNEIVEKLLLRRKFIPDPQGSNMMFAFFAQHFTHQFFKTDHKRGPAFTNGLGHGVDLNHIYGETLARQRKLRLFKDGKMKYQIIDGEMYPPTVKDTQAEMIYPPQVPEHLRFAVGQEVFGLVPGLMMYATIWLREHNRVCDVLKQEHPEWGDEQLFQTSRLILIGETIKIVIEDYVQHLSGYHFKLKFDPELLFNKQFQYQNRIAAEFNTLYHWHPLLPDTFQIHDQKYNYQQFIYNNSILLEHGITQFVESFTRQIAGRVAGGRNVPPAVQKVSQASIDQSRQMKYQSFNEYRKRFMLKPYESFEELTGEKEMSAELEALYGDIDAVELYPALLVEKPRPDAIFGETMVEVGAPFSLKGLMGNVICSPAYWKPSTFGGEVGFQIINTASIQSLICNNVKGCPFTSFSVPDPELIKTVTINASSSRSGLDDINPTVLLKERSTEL

Rattus norvegicus [16] = test: Activity against adjuvant-induced arthritis in po dosed Wistar rat; type: functional, organism-based; method in brief: as §1

| remaining at 0.5 h, 5 µM [4] [%] | remaining at 0.5 h, 5 µM [6] [%] | solubility at 24 h [8] [µg/mL] | solubility at 24 h [10] [µg/mL] | IC50 [15] [nM] | SMILES | ED50 (Rattus norvegicus [11]) [mg/kg] | other results |
| --- | --- | --- | --- | --- | --- | --- | --- |
| 41 | 67 | – | – | – | Cc1cc(=O)c(Oc2ccc(Cl)cc2F)c(-c2ccc([S@+](C)[O-])cc2)o1 | – | – |
| 48 | 87 | – | – | – | Cc1cc(=O)c(Oc2ccc(Cl)cc2F)c(-c2ccc([S@@+](C)[O-])cc2)o1 | – | – |
| 17 | 38 | – | – | 270 | Cc1cc(=O)c(Oc2ccc(F)cc2F)c(-c2ccc([S@+](C)[O-])cc2)o1 | – | – |
| 24 | 54 | 527 (≈ 1400 µM) | 150 (≈ 399 µM) | 920 | Cc1cc(=O)c(Oc2ccc(F)cc2F)c(-c2ccc([S+](C)[O-])cc2)o1 (configuration not stated) | 1.3 | Cmax [2]: 1310 ng/mL; Tmax [7]: 0.3 h; AUC [13]: 1310 ng·h/mL; inhibition in vivo at 0.1 mg/kg (Rattus norvegicus [14]): 59% |
| 64 | 77 | 31 (≈ 70.9 µM) | 15 (≈ 34.3 µM) | – | Cc1cc(=O)c(Oc2ccc(Br)cc2F)c(-c2ccc([S+](C)[O-])cc2)o1 (configuration not stated) | 2.8 | inhibition in vivo at 0.01 mg/kg (Rattus norvegicus [1]): 58%; Cmax [2]: 37 ng/mL; Tmax [7]: 0.3 h; AUC [13]: 43 ng·h/mL |
| 20 | 55 | – | – | 2100 | Cc1cc(=O)c(Oc2ccc(F)cc2F)c(-c2ccc([S@@+](C)[O-])cc2)o1 | – | – |

The remaining lines, values behind:

| SMILES | remaining at 0.5 h, 5 µM [4] [%] | remaining at 0.5 h, 5 µM [6] [%] | solubility at 24 h [8] [µg/mL] | solubility at 24 h [10] [µg/mL] | IC50 [15] [nM] | ED50 (Rattus norvegicus [11]) [mg/kg] | other results |
| --- | --- | --- | --- | --- | --- | --- | --- |
| Cc1cc(=O)c(Oc2ccc(Br)cc2F)c(-c2ccc(S(C)(=O)=O)cc2)o1 | 12 | 34 | 4 (≈ 8.82 µM) | 1 (≈ 2.21 µM) | – | 3.2 | inhibition in vivo at 0.01 mg/kg (Rattus norvegicus [1]): 60%; Cmax [2]: 177 ng/mL; Tmax (Rattus norvegicus [3]): 1.5 h; Ratio AUC (Rattus norvegicus [5]): 28; Tmax [7]: 2.2 h; AUC (Rattus norvegicus [9]): 1125 ng·h/mL; Cmax (Rattus norvegicus [12]): 243 ng/mL; AUC [13]: 1270 ng·h/mL |
| Cc1cc(=O)c(Oc2ccc(F)cc2F)c(-c2ccc(S(C)(=O)=O)cc2)o1 | 2 | 26 | 9 (≈ 22.9 µM) | 7 (≈ 17.8 µM) | – | 0.7 | Cmax [2]: 1510 ng/mL; Tmax (Rattus norvegicus [3]): 2.3 h; Ratio AUC (Rattus norvegicus [5]): 14; Tmax [7]: 1 h; AUC (Rattus norvegicus [9]): 18646 ng·h/mL; Cmax (Rattus norvegicus [12]): 2959 ng/mL; AUC [13]: 9220 ng·h/mL; inhibition in vivo at 0.1 mg/kg (Rattus norvegicus [14]): 68% |
| Cc1cc(=O)c(Oc2ccc(Br)cc2F)c(-c2ccc([S@+](C)[O-])cc2)o1 | 42 | 80 | – | – | 200 | – | – |
| Cc1cc(=O)c(Oc2ccc(Br)cc2F)c(-c2ccc([S@@+](C)[O-])cc2)o1 | 62 | 93 | – | – | 1580 | – | – |
| Cc1cc(=O)c(Oc2ccc(Cl)cc2F)c(-c2ccc([S+](C)[O-])cc2)o1 (configuration not stated) | 57 | 86 | 70 (≈ 178 µM) | 37 (≈ 94.2 µM) | – | 2.3 | inhibition in vivo at 0.1 mg/kg (Rattus norvegicus [14]): 56% |
| Cc1cc(=O)c(Oc2ccc(Cl)cc2F)c(-c2ccc(S(C)(=O)=O)cc2)o1 | 6 | 27 | 18 (≈ 44 µM) | 5 (≈ 12.2 µM) | – | 0.8 | inhibition in vivo at 0.1 mg/kg (Rattus norvegicus [14]): 63% |
| Cc1ccc(-c2ncc(Cl)cc2-c2ccc(S(C)(=O)=O)cc2)cn1 [ETORICOXIB] | – | – | – | – | – | 1 | EC50 (Rattus norvegicus [16]): 0.44 mg/kg |
| CS(=O)(=O)c1ccc(C2=C(c3ccccc3)C(=O)OC2)cc1 [ROFECOXIB] | – | – | – | – | – | 0.9 | EC50 (Rattus norvegicus [16]): 0.3 mg/kg |
